Reference: ChEMBL document CHEMBL4513216, “Probing the Open Global Health Chemical Diversity Library for Multistage-Active Starting Points for Next-Generation Antimalarials” (ACS Infect Dis, 2020)

Assay: Toxicity liver stage against HepG2, at 10uM
Assay type: cell-based
Parameters: test concentration 10 uM, cell line HepG2-A16-CD81EGFP
Settings: human, HepG2-A16-CD81EGFP cells; read-out: INHIBITION
Method in brief: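 Uninfected HepG2-A16-CD81EGFP cells, 3 × 10^3 per well, 1536-well, plated on prespotted compound at 10 μM final, parasite-free screening media added to match infected plates; puromycin 10 μM positive, DMSO 0.5% negative; run in parallel with 48 h PbLuc assay at 37 °C, 5% CO2; viability by CellTiter-Glo luminescence, normalized to controls.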

Row | SMILES | cytotoxicity at 10 µM [%]
1 | COc1cc(NC(=O)NCc2cc(C)oc2C)cc(OC)c1 | 5.24
2 | COc1ccc(Oc2ccc(CNC(=O)C3CCS(=O)(=O)C3)cn2)cc1 (configuration not stated) | -2.22
3 | CCN(C1CCN(c2cccc(F)c2C(C)=O)CC1)S(C)(=O)=O | 5.17
4 | O=C1COC2(CCN(Cc3ccsc3)CC2)CN1 | -3.46
5 | Cc1cnc(CN2CCN(C(C)c3nc(C4CC4)no3)CC2)cn1 (configuration not stated) | 1.32
6 | Cc1nnc2n1CCN(Cc1ncc(-c3ccc(Cl)cc3)o1)C2 | -17.7
7 | CCc1csc(CNC2CCN(Cc3ccccc3)C2)n1 (configuration not stated) | 4.82
8 | CC1CCc2nn(CCNC(=O)c3cccs3)c(=O)cc2C1 (configuration not stated) | 17
9 | O=C([C@H]1COC[C@H]2CN(C3CCOCC3)C[C@H]21)N1CCCO1 | -4.68
10 | CN(C)CCOCC1CN(C(=O)c2ccnnc2)Cc2ccnn2C1 (configuration not stated) | 7.89
11 | N#Cc1c(C2CC2)cc(-c2ccc(F)c(F)c2)nc1N | -5.73
12 | CCc1nnc(Nc2cccc(C3CCN(C(=O)CO)CC3)n2)s1 | -3.86
13 | COCCC(=O)N1CCC(c2cncc(Oc3cccnc3)n2)CC1 | -9.55
14 | COCC(=O)NCC1Cn2nnc(-c3ccncc3)c2CO1 (configuration not stated) | 8.22
15 | COc1ccccc1CNC(=O)CN(C)C(C)c1ccncn1 (configuration not stated) | -4.73
16 | COC1COC2(CCN(Cc3cccc(C#N)c3)CC2)C1 (configuration not stated) | -1.75
17 | Cc1nc(C)n(CC2CN(c3ncccn3)Cc3nccn3C2)n1 (configuration not stated) | -8.5
18 | Cc1cc(C(=O)N2CCc3ncnc(-c4cnn(C)c4)c3CC2)no1 | 8.88
19 | O=C(c1ccncc1)N1CC[C@@H](O)[C@@H](O)[C@H](N2CCC(F)(F)CC2)C1 | -10
20 | CC(C(=O)Nc1ccnn1C(C)C)N1CCCN(c2nccs2)CC1 (configuration not stated) | -9.39
21 | COCCC1(CO)CCCN(C(=O)CCC(F)(F)F)C1 (configuration not stated) | -2.86
22 | CC(O)c1cnn(-c2ccccc2)c1 (configuration not stated) | -1.55
23 | O=C(NCc1ccccn1)[C@@H]1CCO[C@@H]2CCN(Cc3ccoc3)C[C@H]21 | 5.33

Row | SMILES | cytotoxicity at 10 µM [%]
24 | c1ccc2oc(CN3CCCCC3Cn3cncn3)nc2c1 (configuration not stated) | -13.9
25 | CCCc1nnc(N2CCN(C3CCCC3)CC2)o1 | -13.8
26 | Cc1n[nH]c(C)c1-c1nccnc1CC1CCN(C(C)C)CC1 | -5.36
27 | O=C(CCC1CCN(C(=O)c2csnn2)CC1)NCc1cccc(Cl)c1 | -4.55
28 | COc1ccccc1OCC(=O)NS(=O)(=O)c1ccc(Br)s1 | -8.72
29 | CC(=O)N1CCC(N[C@@H]2CC[C@@H]2NS(=O)(=O)c2cccnc2)CC1 | 2.98
30 | Cc1nc(CN2C(=O)C[C@@H]3[C@@H]2CCN3CC2CCOCC2)cs1 | -135
31 | CCN1CC(=O)NCC12CCN(C(=O)c1ccco1)C2 (configuration not stated) | -2.86
32 | CC(C)n1cnnc1CN(C)C(=O)c1ccc[nH]1 | -0.371
33 | CC(C)c1nc(CN2CCOC(CNc3cccnn3)C2)cs1 (configuration not stated) | -2.93
34 | CC(C)(O)CCc1ccc(C(=O)N2CCN(CC3CCCC3)CC2)cc1 | 12.4
35 | CC(=O)Nc1ccc(CCC2(NC(=O)C3CC3)CCCCC2)cn1 | 13.4
36 | Cc1c(NC(=O)NC2CCOCC2)cccc1C(=O)N1CCCC1 | 12
37 | CCC=C(C)C(=O)N1CSCC1C(=O)NC1=NCCS1 (configuration not stated) | 11.8
38 | CC(=O)N1CCCC(Cc2cncc(Br)c2)CC1 (configuration not stated) | 4.99
39 | Cc1cc2ncc(C(C)NCc3cccnc3)c(C)n2n1 (configuration not stated) | -0.0764
40 | CCCc1cc(NCc2nc(COC)no2)n2nccc2n1 | -0.916
41 | COc1ccc(S(=O)(=O)N2CCC(Cn3ccnc3)CC2)cc1 | -0.178
42 | COc1cccc(CN(C)Cc2ccc(C#N)cc2)c1OC | -8.34
43 | NC(=O)c1csc(C(=O)N2CCCC(n3cccn3)C2)c1 (configuration not stated) | -2.77
44 | COc1ccnc(N2CCN(C(=O)Cc3ccsc3)CC2)n1 | -3
45 | Cc1ccccc1CC(=O)N1CC[C@@](O)(CNS(C)(=O)=O)[C@H](O)C1 | -25.6
46 | CCCN(Cc1cccnc1)C(=O)C1CCS(=O)(=O)CC1 | -9.03

Row | SMILES | cytotoxicity at 10 µM [%]
47 | O=C(NCC(=O)N1CCN(c2ccccc2)CC1)c1sccc1C1CC1 | -151
48 | CCc1nc(CSCc2csc(CS(C)(=O)=O)n2)cs1 | -6.79
49 | Cc1nn(C)c2nc(N3CCNC(=O)C3Cc3ccccc3)sc12 (configuration not stated) | -2.32
50 | O=C(c1ccc(F)cc1)N1CC[C@H]2[C@H]1CCN2CC1CCOCC1 | -76.4
51 | COc1cc(N2CCC3(CC2)CN(C)C(=O)CO3)ncn1 | 6.5
52 | CCc1cc(CN(C)C(=O)c2cnc3c(c2)nc(N)n3CC)on1 | 1.3
53 | O=C(Cn1ccc2ccccc21)NCc1ccc(C(=O)O)cc1 | -6.13
54 | Cc1cc2c(c(=O)n1CCC(=O)O)C=CC(C)(C)O2 | 10.8
55 | COc1ccc(CN(C(=O)C(C)SC)c2cnn(C)c2)c(OC)c1 (configuration not stated) | -3.88
56 | Cc1cc(C(=O)N2CCCC2)ccc1NCCO | -3.87
57 | O=C(c1cc(=O)n(-c2ccccc2)[nH]1)N1CCCC(c2ccn[nH]2)C1 (configuration not stated) | -2.21
58 | Cn1cc(C(=O)NCc2ccc(N3CCCC3)nc2)ccc1=O | -3.72
59 | COc1ccc(OCCC(=O)N2CCCC2Cn2cccn2)cc1 (configuration not stated) | -39
60 | CCN1CCCC12CCN(Cc1cccnc1OC)CC2 | 13.4
61 | CCOCc1ccccc1NC(=O)NCC(C)(O)c1cccs1 (configuration not stated) | -0.966
62 | O=C(NCc1ccccn1)[C@H]1COC[C@H]2CN(Cc3ccoc3)C[C@H]21 | 1.54
63 | CCc1nnc(CN(CC)C(=O)C2CC(=O)N(CC)C2)o1 (configuration not stated) | 1.97
64 | CN(C)C(=O)[C@@H]1C[C@H]2OCC[C@H]2N(CCOc2ccc(Cl)cc2)C1 | -124
65 | CCCC(=O)NS(=O)(=O)c1ccc(C#N)c(C(F)(F)F)c1 | -12.8
66 | Cn1ccc(-c2cc(C(=O)N3CCCCC3)c3ccccn23)n1 | -45.7
67 | OCC1(O)CCN(Cc2ccc(-c3cc[nH]n3)s2)CC1 | -135
68 | COc1ccc(C2Nc3cc(Cl)ccc3C3=NCCN32)cc1OC (configuration not stated) | 1.05
69 | Cc1noc(C)c1CC(=O)N1CCN(Cc2cscn2)CC1 | -8.72

Row | SMILES | cytotoxicity at 10 µM [%]
70 | Cc1nc(O)cc([C@@H]2CN(S(=O)(=O)N(C)C)C[C@H]2c2ccccc2F)n1 | 5.8
71 | Cc1c(C(C)NC(=O)Nc2ccc(F)cc2F)cnn1C (configuration not stated) | -46.2
72 | O=C(c1cccnc1N1CCN(CCO)CC1)N1CCCC1 | -1.32
73 | CCOc1ccc(C#N)cc1NCC(=O)Nc1cc(F)ccc1F | -9.47
74 | Cc1cccc(COc2ccc(C(C)N)cc2)c1 (configuration not stated) | -1.79
75 | O=C(NCC1CCN(CCc2ccccc2)C1)c1c(F)cccc1F (configuration not stated) | 16.6
76 | O=C(c1ccc(-n2cccn2)nc1)N1CCCN(c2cccnn2)CC1 | 0.65
77 | O=C1CSC(C(F)(F)F)c2c(O)nn(C3CCCC3)c2N1 (configuration not stated) | 3.49
78 | CC(NC(=O)Cc1cccs1)c1nnc2n1CCCCC2 (configuration not stated) | -15.5
79 | CNCC(=O)N1CCCC1c1n[nH]cc1-c1ccccc1F (configuration not stated) | -0.136
80 | CCCc1ccc(CN2CCN(c3ncccn3)[C@@H]3CS(=O)(=O)C[C@@H]32)o1 | 1.66
81 | CC(C)COCC(C)NC(=O)NCc1cccc(-n2cncn2)c1 (configuration not stated) | -0.662
82 | Cc1nn2cnnc2c(C)c1CCC(=O)Nc1nc2c(s1)CCC2 | -0.674
83 | CCOCC(=O)NS(=O)(=O)c1ccc(F)cc1C(F)(F)F | 3.25
84 | Cc1noc(C)c1CN1CC2(CCCCN2C)CC1=O (configuration not stated) | 2.75
85 | CC(C)NC(=O)[C@@H]1CN(C(=O)C2CC2)C[C@]12Cc1ccccc1C(=O)N2 | 1.48
86 | COCC(=O)N1CCC2(CC(=O)N(c3cccc(F)c3)C2)C1 (configuration not stated) | -156
87 | COC(=O)COn1c(SC(C)C)nc2ccccc2c1=O | -6.17
88 | COc1ncnc2c1CCN(c1cccc(F)c1)CC2 | 10.7
89 | Cc1cccnc1C(=O)N1CCC(Cc2cnc3[nH]ccc3c2)CC1 | 1.85
90 | CCC(Nc1nc(C(F)(F)F)nc2ccccc12)C(=O)O (configuration not stated) | 3.75
91 | O=C(C1CCOC1)N1CCC(OCc2ccccc2)CC1 (configuration not stated) | 3.15
92 | CC(C(=O)N1CCN(Cc2ccc(C#N)cc2)CC1)n1ccnc1 (configuration not stated) | -9.71

Row | SMILES | cytotoxicity at 10 µM [%]
93 | CCCc1nnc([C@H]2CCN(Cc3ncc[nH]3)C2)o1 | -1.63
94 | O=C(NCc1cc[nH]n1)N(CCCO)C1CCc2ccccc21 (configuration not stated) | -3.27
95 | Cc1cc2c(=O)n(CCOCCO)cnc2s1 | 8.72
96 | CC1(C)CN=C(N2CCN(CC3CCCCO3)CC2)S1 (configuration not stated) | -1.61
97 | CCCc1n[nH]c(C2CN(C(=O)CCCn3ccnc3C)CCO2)n1 (configuration not stated) | 6.03
98 | CCC(NC(=O)c1cnc(-c2cccnc2)nc1)c1ccnn1C (configuration not stated) | -2.11
99 | COCC1CN(Cc2cc(C)on2)Cc2cn(C)nc21 (configuration not stated) | -6.07
100 | CCC(CC)(CNC(=O)OC(C)(C)C)NC(=O)C1CC1 | -0.708
101 | Cc1nc(NC(=O)CCN2C(=O)c3ccccc3NC2C(C)C)sc1C (configuration not stated) | 0.308
102 | CC(NC(=O)NCCCN1CCCC1=O)c1nncn1C (configuration not stated) | -3.08
103 | COCCSc1ccc(-n2cccn2)nn1 | -24.6
104 | Cc1cc(C(=O)N2CCCC(n3cccn3)C2)c(C)n1C1CC1 (configuration not stated) | -16.7
105 | Cc1cc(F)c(S(=O)(=O)N(C)CCn2cccn2)cc1F | 0.532
106 | CCOc1ccc(C(=O)N2CCCC(n3ccnc3C)C2)cc1OC (configuration not stated) | -6.7
107 | O=C(NCc1cccnc1)[C@@H]1CC[C@@H]2[C@@H](CCN2c2ncccn2)O1 | -68
108 | Cc1ccc(CN2CC(O)CN(C(=O)C3CC3)CC2=O)cc1 (configuration not stated) | -2.12
109 | Cc1ccc(CN2CCCC3(CCN(S(C)(=O)=O)C3)C2)o1 (configuration not stated) | 2.21
110 | O=c1c2ccccc2nc2n1C(CSc1ccc(Br)cc1)CN2 (configuration not stated) | 6.76
111 | O=C(NCc1cc(F)ccc1F)Nc1ccn(CC(F)F)n1 | -3.06
112 | O=C1COC2(CCN(Cc3ccoc3)CC2)CN1 | -11.3
